Assay outcomes from PubChem.
The list is not random: actives were taken first. Their share in the collection is about 3.7%.
SR-BI DiI-HDL act: activators of SR-BI mediated HDL lipid uptake; CHO ldlA[mSR-BI] cells, DiI-HDL uptake fluorescence, 3 h; 100 = double the neutral-control signal; actives 0.096% (n = 320,000); activation, % at 12.5 µM;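 active = mean replicate activation of at least 60% and every replicate at or above 60%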
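Test system: SR-BI-overexpressing, LDLR-lacking CHO cells; Also added: labelled HDL, 10 µg/mL; Measured by: bottom-read cell fluorescence after medium removal, ex 550/em 595 nm; Timing: 3 h uptake period with compound, 37 °C; Buffer or medium: F12, 0.5% BSA, 25 mM HEPES; Doses: single compound concentration, delivered by pin transfer.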
JMJD2C inh: blocks human GASC-1 demethylase activity | Q9H3R0 | GST-JMJD2C(1-420) H3K9me3 demethylation, DELFIA europium | inhibition, % at 2.35 µM | actives 0.069% (n = 330,000) | AID 2099;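 active = more than half of a compound's replicate wells show inhibition beyond 50%, single wells judged on their own value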;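 also: signal counts dimethyl H3K9 product captured on neutravidin plate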
FXN GAA850 act: frataxin GAA850 promoter activation. activation, % at 6 µM. HEK293 lucGAA850 FXN promoter luciferase reporter, 24 h; percent of 10 µM SAHA response. actives 0.56% (n = 360,000);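 active = activation above the average of all compounds screened plus 3 SD, cutoff fixed separately per campaign, cut at about 7.5% in these data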
AHR act: activators of human aryl hydrocarbon receptor; P35869; AHR-responsive luciferase reporter cells, luminescence; activation, % at 5 µM; actives 2.5% (n = 320,000); AID 2796; in the data active = activation above about 47%
Target sequence (P35869 whole entry, looked up): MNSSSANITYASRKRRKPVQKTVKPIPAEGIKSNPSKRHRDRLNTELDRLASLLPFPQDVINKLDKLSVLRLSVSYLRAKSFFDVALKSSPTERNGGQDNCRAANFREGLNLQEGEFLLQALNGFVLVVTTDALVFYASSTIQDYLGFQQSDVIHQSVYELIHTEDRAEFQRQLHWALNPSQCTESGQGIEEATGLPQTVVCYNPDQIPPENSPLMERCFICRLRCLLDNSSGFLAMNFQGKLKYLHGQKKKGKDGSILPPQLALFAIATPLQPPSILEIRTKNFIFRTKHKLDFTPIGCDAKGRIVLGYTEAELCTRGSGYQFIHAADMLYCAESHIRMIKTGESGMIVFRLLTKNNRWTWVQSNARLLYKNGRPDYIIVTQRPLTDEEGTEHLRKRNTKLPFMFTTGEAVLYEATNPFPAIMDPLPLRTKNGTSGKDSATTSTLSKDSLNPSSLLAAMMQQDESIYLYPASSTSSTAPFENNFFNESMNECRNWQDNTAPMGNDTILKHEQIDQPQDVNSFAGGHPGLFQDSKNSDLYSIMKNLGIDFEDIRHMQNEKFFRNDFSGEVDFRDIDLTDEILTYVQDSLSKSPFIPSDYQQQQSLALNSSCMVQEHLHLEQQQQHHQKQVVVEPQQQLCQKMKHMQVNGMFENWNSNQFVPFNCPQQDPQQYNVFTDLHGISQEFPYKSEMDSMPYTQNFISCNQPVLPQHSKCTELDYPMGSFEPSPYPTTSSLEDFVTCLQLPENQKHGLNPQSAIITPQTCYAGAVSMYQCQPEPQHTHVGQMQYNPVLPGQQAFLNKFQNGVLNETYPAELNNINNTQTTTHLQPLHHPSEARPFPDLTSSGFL
SR-BI HDL uptake: inhibitors of mouse SR-BI mediated HDL lipid uptake; Q61009; ldlA[mSR-BI] CHO cells, DiI-HDL uptake fluorescence, 3 h; inhibition, % at 12.5 µM; actives 0.96% (n = 320,000); AID 488896;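 active = mean replicate inhibition of at least 70% and a set share of replicates each scoring 70 or more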
GAA30 counter: GAA30 FXN promoter activation counter-screen; AID 588350; activation, % at 6 µM; actives 66% (n = 1,900); HEK293 lucGAA30 FXN promoter luciferase, 24 h; DMSO = 0%, 5 µM ipriflavone = 100%; shares compounds with FXN GAA850 act;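 active = mean activation above the mean of solvent-only control wells plus 3 SD, cut at about 22% in these data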;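 also: counterscreen of GAA850 promoter hits where activity marks nonselective or luminescence artifacts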
GAA850 confirm: GAA850 FXN promoter activation confirmation | shares compounds with FXN GAA850 act | HEK293 lucGAA850 FXN promoter luciferase reporter, 24 h; 100% = activation by SAHA | activation, % at 6 µM | actives 86% (n = 1,900);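 active = mean activation above a set limit taken from the primary screen, cut at about 8% in these data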
Numbers stand for hits; . = inactive; / = no result given.

SMILES	SR-BI DiI-HDL act	JMJD2C inh	FXN GAA850 act	AHR act	SR-BI HDL uptake	GAA30 counter	GAA850 confirm
Cc1c(C=NCCOCc2ccccc2)cnn1C	.	.	10	.	.	.	9.0
CCOC(=O)N1CCC(NC(=O)CC2C(=O)NCCN2Cc2ccccc2F)CC1 (stereo not given)	.	.	.	.	.	/	/
CC(=O)N1CCCC(C)(C(=O)Nc2ccc3oc(C)nc3c2)C1 (stereo not given)	/	/	.	/	/	/	/
CSC(=S)NN=C(C)c1cccc(C)n1	.	/	16	/	.	.	.
COc1cc(CNc2ccc3[nH]c(=O)[nH]c3c2)ccc1OCc1ccc(C)cc1	.	.	9.0	/	.	74	30
Cc1ccc(O)c(-n2nc3ccccc3n2)c1	.	.	9.2	.	.	114.1	34.8
Cc1ccccc1OCC(=O)NNC(=O)C1CC(=O)N(c2ccc3c(c2)OCCO3)C1 (stereo not given)	.	/	.	.	.	/	/
O=C(N(c1ccccn1)c1ccccn1)C12CC3CC(CC(Cl)(C3)C1)C2	/	.	8.4	.	/	.	.
CCOc1ccccc1NC(=O)CCC(=O)Nc1ccccc1OCC	.	.	.	.	.	/	/
COc1cc(/C=N/Nc2nncn2/N=C/c2ccc(O)c(OC)c2)ccc1O	.	.	.	.	.	/	/
Cc1ccc(NC(=O)c2ccc(NS(=O)(=O)/C=C/c3ccccc3)cc2)nc1	.	.	.	.	.	/	/
CCOC(=O)c1c(CSc2ccccc2)oc2cc(Br)c(O)c(CN(C)C)c12	/	.	8.2	.	/	.	9.7
O=C(Cn1c2ccc(F)cc2c2nc3n(c(=O)c21)CCS3)NCC1CCCO1 (stereo not given)	.	.	.	.	.	/	/
C/C=C(\C)C(=O)O[C@@H]([C@H](O)c1cc2ccc(=O)oc2cc1OC)C(C)(C)O	.	.	.	.	.	/	/
CCN(CC)S(=O)(=O)c1ccc(N2CCCC2)c(NC(=O)Cc2cc(OC)c(OC)c(OC)c2)c1	.	.	8.4	.	.	32	8.4
Cc1cc(NC(=O)c2cc(-c3ccc(C)s3)nc3ccccc23)no1	.	.	.	.	.	/	/
Cc1cccc(C(=O)N/N=C/c2ccc3c(c2)OCO3)n1	.	.	.	.	.	/	/
CC(C)C[C@@H](CO)N1CCN(Cc2cccnc2)CCC1=O	.	.	.	.	.	/	/
Nc1nc(SCC(=O)NC2CCCCC2)n[nH]1	.	.	.	.	.	/	/
COC(=O)C1=C(C)N=C2SCCC(=O)N2C1/C=C/c1ccccc1 (stereo not given)	.	.	8.0	.	.	.	.
Cc1nc2c(-c3ccc(F)cc3)cnn2c2c1CCC2	.	.	8.2	71	.	90	29
NC[C@H](O)c1ccc(O)c(O)c1	.	/	7.6	.	.	.	.
Cc1cccc(N2CCN(c3ccc(N4C(=O)CCCC4=O)cc3[N+](=O)[O-])CC2)c1C	/	.	.	.	/	/	/
O=C(N/N=C/c1cccc([N+](=O)[O-])c1)c1ccc2c(c1)OCCO2	.	.	8.9	.	.	119	37
CCOc1[nH]n(-c2ccccc2)c(=O)c1C=Nc1ccc(OC)cc1	.	.	.	.	.	/	/
SMILES	SR-BI DiI-HDL act	JMJD2C inh	FXN GAA850 act	AHR act	SR-BI HDL uptake	GAA30 counter	GAA850 confirm
CCOC(=O)c1[nH]c2cc3c(cc2c1NC(=O)CN1CCN(CCO)CC1)OCO3	.	.	.	.	.	/	/
Cc1ccc(S(=O)(=O)N(C)CC(=O)OCC(=O)NCCc2ccc(S(N)(=O)=O)cc2)cc1	/	/	.	.	/	/	/
CC(C)c1nc2sc3c(NCc4ccco4)ncnc3c2c2c1COC(C)(C)C2	.	.	8.1	.	.	.	8.0
CC(C)(C)n1nnnc1C(c1ccc(C(F)(F)F)cc1)N(Cc1ccc(F)cc1)Cc1ccco1 (stereo not given)	/	.	8.7	.	/	.	14
Cc1ccc2nc(SCC(=O)N3CCOCC3)[nH]c2c1	.	.	.	.	.	/	/
CCCc1cc(C(=O)Nc2cc(C)ccc2O)no1	.	.	10.1	.	.	90.9	42.8
CC(C)C[C@@]12C(=O)N(c3cccc(Cl)c3)C(=O)N1[C@H](c1ccc(F)cc1)[C@@H]1C(=O)N(C3CCCCC3)C(=O)[C@@H]12	.	.	12	.	.	.	20
O=C(/C=C/c1ccc(O)c(O)c1)c1ccccc1O	.	.	13	.	.	75	35
Cc1ccc(NC(=O)NC(=S)NC(=O)c2ccccc2)cc1	.	.	8.2	.	.	56	24
CC1(C)Cc2c(c(N3CCOCC3)nc3sc(C#N)c(N)c23)CS1	.	.	8.3	.	.	.	16
O=C(O)C=C(Br)Br	.	/	.	.	.	/	/
O=C(Nc1ccc2nc(-c3cccnc3)[nH]c2c1)c1ccccc1F	.	.	.	.	.	/	/
CC[C@@]12C(=O)N(c3cccc(Br)c3)C(=O)N1[C@H](c1ccc(Cl)cc1)[C@@H]1C(=O)N(C3CCCCC3)C(=O)[C@@H]12	.	.	11	.	.	.	15
O=C(NCc1cccs1)C1CCN(S(=O)(=O)c2cccc([N+](=O)[O-])c2)CC1	/	.	.	.	/	/	/
Cc1ccccc1CS(=O)(=O)c1nnc([C@H](Cc2ccccc2)NC(=O)OC(C)(C)C)o1	.	.	12	.	.	.	.
O=C(/C=C/c1ccc(O)c(O)c1)OCCc1ccccc1	.	.	16	.	.	31	23
COC(=O)c1ccc(COC(=O)CNC(=O)c2ccc(-c3ccccc3)cc2)cc1	.	.	8.1	.	.	76	22
Cc1cc(C)n2nc(/C(C#N)=C/c3ccccn3)c(C#N)c2n1	.	.	15.6	.	.	32.2	36.8
N#CCSc1ccc2nc(-c3ccccc3)cn2n1	.	.	7.7	.	.	119	31
O=C1c2ccccc2C(=O)N1CCc1c[nH]c2ccccc12	.	.	9.0	.	.	87.7	37.4
O=C(/C=C/c1ccc([N+](=O)[O-])cc1)c1cccs1	.	.	.	.	.	/	/
CCn1c2ccccc2c2nc3cc(C(=O)O)ccc3nc21	.	/	11.9	/	.	100.5	27.1
C[C@H]1c2cccc(O)c2C(O)=C2C(=O)C3(O)C(O)=C(C(N)=O)C(=O)[C@@H](N(C)C)[C@@H]3[C@@H](O)[C@@H]21 (stereo not given in full)	.	/	16.7	.	.	22.0	.
